Source: ChEMBL document CHEMBL4513216, “Probing the Open Global Health Chemical Diversity Library for Multistage-Active Starting Points for Next-Generation Antimalarials” (ACS Infect Dis, 2020)

Assay: Toxicity liver stage against HepG2, at 10uM
Format: cell-based
Set-up: test concentration 10 uM, cell line HepG2-A16-CD81EGFP
Conditions: human, HepG2-A16-CD81EGFP cells; read-out: INHIBITION
Summary of the method: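 Uninfected HepG2-A16-CD81EGFP cells, 3 × 10^3 per well, 1536-well, plated on prespotted compound at 10 μM final, parasite-free screening media added to match infected plates; puromycin 10 μM positive, DMSO 0.5% negative; run in parallel with 48 h PbLuc assay at 37 °C, 5% CO2; viability by CellTiter-Glo luminescence, normalized to controls.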

Structure (SMILES)	cytotoxicity at 10 µM [%]
Cn1ncc2c1CCCN(C(=O)C1CCC1)C2	-3.15
CN(CC(=O)NCCc1ccccn1)C(=O)c1cccs1	2.26
COc1ccc(-c2nnc([C@H]3CCN(CC(C)(C)C)C3)o2)cc1	-3.43
COc1ccc2c(c1)nc1n2[C@@H](CN(C2CCC2)C2CCC2)COC1	5.96
CC(C)(C)C(=O)CN1Cc2ccccc2NCCC1=O	-3.19
CC1CC(=O)c2cc(C(=O)N3CCc4ccccc4C3)c(=O)[nH]c2C1 (stereo unspecified)	-4.65
O=S(=O)(NCC1(O)CCOc2ccccc21)c1ccccc1F (stereo unspecified)	7.22
Cn1c(C(F)(F)F)nn(CCNC(=O)c2ccccn2)c1=O	-1.4
CS(=O)(=O)N1CCCC12CCCN(C(=O)c1ccncc1)C2 (stereo unspecified)	-159
Cc1ccc(S(=O)(=O)NC2=NCN(CCc3cccs3)CN2)cc1	4.77
COc1ccccc1NC(=O)CSC1CCc2ccccc2NC1=O (stereo unspecified)	20
Fc1cccc(Cl)c1CNCc1ccccn1	-2.25
CCn1cc(NC(=O)C(C)n2ncc(Cl)c2C)c(C(=O)NCC(C)C)n1 (stereo unspecified)	0.557
CC(C)NC(=O)COc1ccc(-c2nc(C(C)C)no2)cc1	5.67
COc1cccc(OCCNS(=O)(=O)Cc2ccccc2)c1	-15.7
C=CNC(=O)c1nnc2ccc(N3CCOCC3)cc2n1	8.85
CSc1ncnc(NCc2cccs2)c1C#N	-0.277
Cc1cc(C(=O)N2CCN(c3ncc4c(n3)CCOC4)CC2)sc1C	0.794
CN(C)C(=O)c1cncnc1-c1ccc(CNC(=O)C2CC2)cc1	2.33
Cc1onc(-c2ccncc2)c1C(=O)NC1CCCOC1 (stereo unspecified)	4.51
Cc1c(C(=O)N2CCC(C(=O)c3nc4ccccc4s3)CC2)cnn1C	6.32
CN1CCC(c2nnc3n2CCN(S(=O)(=O)c2ccccc2Cl)C3)CC1	2.58
COc1ccc(CC(=O)N2CCN(Cc3ccco3)C[C@H]2C)cc1OC	1.02

Structure (SMILES)	cytotoxicity at 10 µM [%]
NC(=O)c1cnn2c(C3CCCN(C4CCOCC4)C3)ccnc12 (stereo unspecified)	4.34
Cc1cc2c(c(=O)n1CCC(=O)O)C=CC(C)(C)O2	10.8
CC(Cn1cc(Cl)cn1)C(=O)Nc1ccc(CN2CCCCCC2)cc1 (stereo unspecified)	8.66
Cc1nc(C2CCN2c2ncccn2)cc(N(C)C)n1 (stereo unspecified)	-4.8
O=C(O)c1ccc(=O)n(CC(c2ccc(Cl)cc2)N2CCCCCC2)c1 (stereo unspecified)	1.12
Cc1cc(C(F)(F)F)n2nc(C3CCN(S(=O)(=O)N(C)C)CC3)cc2n1	-2.88
Oc1cc(C2CCCCN2Cc2ccsc2)nc(-c2ccncc2)n1 (stereo unspecified)	9.89
CCc1cc(C(=O)N[C@@H]2CC[C@@H](N3CCOCC3)[C@@H]2O)no1	37.5
O=C(C1CCCC1)N1CC2(CCNC2)OCc2ccccc21 (stereo unspecified)	8.9
COc1ccccc1CN1CCCC2(Cc3ccccc3CNC2=O)C1 (stereo unspecified)	6.2
COc1ccc(C(C)NCc2ccsc2)cc1Cn1cccn1 (stereo unspecified)	7.86
COCCN(Cc1ccccn1)C(=O)CC1OCCc2ccccc21 (stereo unspecified)	-42.5
CNC(=O)c1cccc(CCNC2CCSc3ccccc32)c1 (stereo unspecified)	3.42
CC(C)(CNC(=O)C1(c2ccccc2)CCOCC1)C(=O)O	1.25
COc1cc(Cl)c(CN2CCC(C(N)=O)C2)cc1Cl (stereo unspecified)	-2.4
Cc1ccc(OCc2cccc(C(=O)N(C)C(C)CC#N)c2)cn1 (stereo unspecified)	6.36
O=C(NCCc1nncn1C1CC1)C1SCCc2sccc21 (stereo unspecified)	-1.6
Cc1nc(NS(=O)(=O)c2ccc(F)c(Br)c2)no1	6.04
O=C(OCC1CCCN(C(=O)c2ccccc2)C1)c1cscn1 (stereo unspecified)	-9.92
Cc1cn2c(CN(C)C(=O)c3ncoc3C)c(C)nc2s1	-3.28
CCOC(C)c1nc(CN2CCC(C3OCCO3)CC2)cs1 (stereo unspecified)	-1.91
CN(C)C(=O)CCNC(=O)c1cnc(-c2ccccc2)nc1	4.87
O=C(c1cccc(NCCOc2ccc(F)cc2)c1)N1CCOCC1	7.43

Structure (SMILES)	cytotoxicity at 10 µM [%]
CC(C)(NC(=O)CCc1ccco1)c1ccc2c(c1)OCCO2	1.44
CC(CN1CCOCC1)NC(=O)NCc1cccs1 (stereo unspecified)	-15.9
CC(=O)N1CCN(C(=O)CN2CCN(c3cccc(C)c3)CC2)CC1	-1.75
N#CCSCCCN1CCN(C(=O)c2cccc(Cl)c2)CC1	-161
CC(=O)NCCNC(=O)c1ccc(C)c(-n2cccc2)c1	-2.04
CC(c1nc(C2CC2)no1)N1CCN(CC(=O)N2CCOCC2)CC1 (stereo unspecified)	6.75
O=C(CN1CCOC(Cn2cccn2)C1)Nc1cccnc1 (stereo unspecified)	10.7
Cc1cc(NC(=O)C(C)Nc2cccc(COCc3ccco3)c2)no1 (stereo unspecified)	-1.42
Cc1cc(C)c(CNC(=O)NC2COc3ccccc3C2)c(=O)[nH]1 (stereo unspecified)	-13.8
CCCc1nn(C2CCN(C(C)C)C2=O)c(=O)o1 (stereo unspecified)	-3.59
Cn1c(CCCNc2nccnc2C#N)nc2ccccc21	-8.98
O=C(Nc1ccn(Cc2cccc3cccnc23)n1)C1COCCO1 (stereo unspecified)	5.18
Cc1nc2scc(C)n2c1CNc1ccc(C(=O)O)cc1	7.05
Cc1cc(F)c2c(c1)CCCN2C(=O)c1cncc(Br)c1	1.25
Cc1ccc(-c2ncc(CNc3cnccc3CO)s2)o1	-10.9
CN(CC(=O)NCC(C)(C)c1ccc2c(c1)OCO2)c1cnccn1	-7.5
CCOC(=O)C1CCN(CCCc2nnnn2-c2ccccc2)CC1	0.462
Cc1ccc(CNC(=O)NCc2ccco2)s1	3.47
CC(C)Oc1cccc(CC(=O)N(CC(N)=O)C2CCCC2)c1	-2.09
Cc1cc(C)n(CC2CCCCN2CC(=O)Nc2nncs2)n1 (stereo unspecified)	-4.25
COCCn1ccc(NC(=O)Nc2ccc(C(N)=O)c(F)c2)n1	2.63
COc1cc(N2C[C@H](OCc3cccnc3)[C@H]3OCCC[C@H]32)ncn1	4.13
CC1(C)OC(=O)N(CCCOc2ccc(F)cc2)C1=O	0.17

Structure (SMILES)	cytotoxicity at 10 µM [%]
CCN(CC)C(=O)Cn1cc(C(=O)NCCc2scnc2C)nn1	-4.47
Cc1[nH]c(-c2ccccc2)nc1C(=O)N1CCC(O)(CO)CC1	1.1
O=C(Cc1ccccn1)N1CCCC(c2nccn2CC2CCC2)C1 (stereo unspecified)	-2.11
CN(C)CCO[C@H]1C[C@@H](O)C12CCN(c1ncccc1Cl)CC2	5.37
CN(CCc1cn[nH]c1)Cc1nc(Cc2cccc(C(F)(F)F)c2)no1	0.361
COC(=O)c1cc(NC(=O)NCC2CCS(=O)(=O)C2)ccc1Cl (stereo unspecified)	2.57
COCCN(C)C[C@@H]1CN(C(=O)c2cccc(Cl)c2)C[C@@H]1CO	-16.7
COc1cccc(N2CCN(C(=O)C(O)c3ccccc3Cl)CC2=O)c1 (stereo unspecified)	3.25
CSc1cccc(CN(C)C(=O)CN2CCN(c3ncccn3)CC2)c1	4.64
CC(C)CC(O)C1CCN(Cc2ccc(N(C)C)nc2)CC1 (stereo unspecified)	1.75
COc1cc(F)c(C(=O)N2C[C@@H](CN(C)CCO)[C@@H](CO)C2)c(F)c1	-1.53
Cc1noc(C)c1CN1CCC(c2nnc(Cn3cccn3)n2C)CC1	3.82
COCc1nnc(C(=O)N2CC(N3CCCCC3)C2)o1	-3.57
COCC[C@]1(O)CCN(Cc2nc(C)cs2)C[C@H]1C	10.5
Cc1ccnn1CC(=O)N1CCN(C2CCc3ccccc3C2)CC1 (stereo unspecified)	-131
CCc1cc(N2CCC(NCCc3ccccc3F)CC2)nc(C)n1	7.33
O=S1(=O)CCC(n2cc(C3=CCN(CCn4cccc4)CC3)cn2)C1 (stereo unspecified)	-8.5
CC(C)COc1ccccc1CN(C)C(=O)c1cc(=O)[nH]c(=O)[nH]1	2.05
Cc1nc[nH]c1CN1CCn2nc(CN3CC[C@H](F)C3)cc2C1	5.01
Cc1noc(-c2ccnc(N3CCN(C4CCOCC4)CC3)c2)n1	1.83
CN(Cc1ccccc1CN1CCCC1)C(=O)c1c[nH]c(=O)[nH]1	-3.99
CCc1nc(CN2CCCN(C(=O)c3cnc(C)cn3)CC2)cs1	-4.81
c1nc(N2CCCC2Cn2cncn2)c2sccc2n1 (stereo unspecified)	-9.19

Structure (SMILES)	cytotoxicity at 10 µM [%]
CN(Cc1ccccc1)CC(O)Cn1cnc2sccc2c1=O (stereo unspecified)	-6.54
CNC(=O)NCc1nn(-c2ccccc2)c2c1CCC2	-10.8
COCCc1noc(CN2CCCCC2Cn2cncn2)n1 (stereo unspecified)	-1.9
CCn1cc(NC(=O)C2CCN(CC(=O)N3CCOCC3)CC2)cn1	-3.46
COCc1nc(C(=O)NS(=O)(=O)c2ccc(C)s2)cs1	-4.61
N#CC1(C(=O)NCCCNc2ccc(C(F)(F)F)cn2)CCCC1	-6.36
Cc1nnc2n1CCN(Cc1ncc(-c3ccc(Cl)cc3)o1)C2	-17.7
Clc1snnc1CN1CCCCC1Cn1cncn1 (stereo unspecified)	-0.575
Cc1ccc(-c2nc(CCNC(=O)CCN3CCOC3=O)co2)cc1	2.33
CC(NC(=O)N1CCC(OCc2ccccc2)CC1)c1nncn1C (stereo unspecified)	-1.49
COCc1nc(C(=O)N2CCCC2c2noc(C(C)C)n2)cs1 (stereo unspecified)	0.866
CCCN1C(=O)CC2(CCCNC2)C1=O (stereo unspecified)	4.1
COc1cccc(Cn2c(C3CCNCC3)cc3cccnc32)c1	0.115
CN(C)C(=O)[C@@H]1CCO[C@@H]2CCN(Cc3ccc4c(c3)OCO4)C[C@@H]21	-3.76
O=S(=O)(NCC1OCCc2cn(Cc3ccccn3)nc21)C1CC1 (stereo unspecified)	-143
CS(=O)(=O)N1CCC2(CC1)CC(Oc1ccccn1)CO2 (stereo unspecified)	-150
Cc1nc(CN2CCO[C@H]3[C@H](OCC(=O)N(C)C)CC[C@@H]32)cs1	0.129
CO[C@@H]1CN(Cc2scnc2C)[C@@H]2CCCO[C@@H]21	-6.34
CN(Cc1cncnc1)[C@@H]1CN(Cc2ccco2)C[C@@H]2CCCO[C@@H]21	-1.6
